ChEMBL document CHEMBL4706672 (J Med Chem, 2021)
pIC50: −log10 of the molar value. Calls of active or inactive are those of the source. No cut-off for these calls is given here.

How the values were obtained:
HEK293 = test: Antiproliferative activity against human HEK293 cells assessed as reduction in cell viability incubated for 24 hrs by MTT assay; assay type: functional, cell-based; details: HEK293, 24 h
Procedure, shortened: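 HEK-293 cells were treated with compound for 24 h, in parallel with the luciferase reporter assay. Viability was read by MTT absorbance at 570 nm, and IC50 was taken from three independent experiments.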

MIA PaCa-2 = test: Antiproliferative activity against human MIA PaCa-2 cells assessed as reduction in cell viability incubated for 3 days by MTT assay; assay type: functional, cell-based; details: MIA PaCa-2, 72 h
Procedure, shortened: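 MTT assay. Cells were seeded at 3000–6000/well and incubated overnight, then exposed to compound or DMSO vehicle for 3 days in RPMI-1640 or DMEM with 10% FBS at 37 °C, 5% CO2. MTT (3 mg/ml) was added for 3 h at 37 °C, formazan was dissolved in DMSO and absorbance read at 570 nm. IC50 from three independent experiments, mean ± SD.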

BXPC-3 [1] = test: Antiproliferative activity against human BxPC-3 cells assessed as reduction in cell viability incubated for 3 days by MTT assay; assay type: functional, cell-based; details: BXPC-3, 72 h
[2] = target: T1, Protein cereblon/Signal transducer and activator of transcription 3 (Homo sapiens, UniProt P40763+Q96SW2); test: Protac activity at CRBN/STAT3 in human BxPC-3 cells assessed as effect on STAT3 expression level at 0.5 uM incubated for 16 hrs by western blot analysis; assay type: cell-based
Procedure, shortened: (§1)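 BxPC-3 cells seeded at 500 × 10^3 per well in 6-well plates, treated 16 h. Sonication lysis at 4 °C in Tris/NaCl/Triton/SDS buffer pH 7.4 with protease and phosphatase inhibitors, BCA protein assay, SDS-PAGE, PVDF transfer. Probed for STAT3, pSTAT3 and NQO1 with GAPDH loading control; fluorescent secondary detection.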
Target sequence in this assay (P40763 2-770 limits assumed): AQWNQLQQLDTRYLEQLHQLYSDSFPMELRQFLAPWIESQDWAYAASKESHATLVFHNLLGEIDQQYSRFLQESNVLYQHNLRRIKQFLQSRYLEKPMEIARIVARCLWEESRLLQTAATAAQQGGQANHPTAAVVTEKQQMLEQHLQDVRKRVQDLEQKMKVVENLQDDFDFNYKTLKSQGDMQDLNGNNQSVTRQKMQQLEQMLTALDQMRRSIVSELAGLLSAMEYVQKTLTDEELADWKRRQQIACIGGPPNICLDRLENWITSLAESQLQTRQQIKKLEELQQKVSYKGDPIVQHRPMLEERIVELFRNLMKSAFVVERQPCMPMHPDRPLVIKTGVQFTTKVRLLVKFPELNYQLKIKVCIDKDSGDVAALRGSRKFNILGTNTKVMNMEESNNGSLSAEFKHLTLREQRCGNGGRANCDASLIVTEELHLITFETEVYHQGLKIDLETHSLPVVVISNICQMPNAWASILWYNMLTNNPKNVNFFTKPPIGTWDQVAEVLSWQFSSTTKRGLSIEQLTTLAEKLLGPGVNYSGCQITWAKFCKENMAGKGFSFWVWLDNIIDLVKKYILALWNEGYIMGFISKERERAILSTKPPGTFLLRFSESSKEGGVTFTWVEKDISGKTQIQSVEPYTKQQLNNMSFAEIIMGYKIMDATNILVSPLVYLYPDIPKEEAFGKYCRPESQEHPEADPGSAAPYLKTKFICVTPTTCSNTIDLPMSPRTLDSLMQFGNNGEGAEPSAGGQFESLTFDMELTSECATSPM
Target sequence in this assay (Q96SW2 whole entry partner): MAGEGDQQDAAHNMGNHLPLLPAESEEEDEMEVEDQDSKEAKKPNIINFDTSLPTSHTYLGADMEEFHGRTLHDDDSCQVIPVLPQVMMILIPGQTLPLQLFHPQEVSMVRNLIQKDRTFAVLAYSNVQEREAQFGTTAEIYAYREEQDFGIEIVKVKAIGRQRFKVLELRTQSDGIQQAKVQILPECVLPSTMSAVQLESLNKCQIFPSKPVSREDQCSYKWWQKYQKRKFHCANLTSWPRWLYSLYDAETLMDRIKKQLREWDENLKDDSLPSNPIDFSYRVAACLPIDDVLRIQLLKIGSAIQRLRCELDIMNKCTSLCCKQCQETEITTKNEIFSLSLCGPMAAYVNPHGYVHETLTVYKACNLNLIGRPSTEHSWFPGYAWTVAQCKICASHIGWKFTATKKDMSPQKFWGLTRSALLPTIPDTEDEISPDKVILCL

[3] = target: Signal transducer and activator of transcription 3 (Homo sapiens) (UniProt P40763); test: Inhibition of STAT3 phosphorylation in human BxPC-3 cells at 0.5 uM after 16 hrs by western blot analysis; assay type: cell-based
Procedure, shortened: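 Cells were seeded in 6-well plates (BxPC-3 500 × 10^3, MIA PaCa-2 200 × 10^3 cells/well) and exposed to compound for 16 h. Lysis was at 4 °C by sonication in Tris/NaCl/Triton/SDS buffer, pH 7.4, with protease and phosphatase inhibitors. Lysates were run on SDS-PAGE, transferred to PVDF and probed for STAT3, pSTAT3 and NQO1 with GAPDH as loading control. Immunoblots were imaged on an Odyssey system.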

BXPC-3 [4] = test: Reduction in NQO1 levels in human BxPC-3 cells at 2 uM incubated for 16 hrs by western blot analysis; assay type: functional, cell-based; procedure, shortened: as §1
[5] = target: Protein cereblon/E3 ubiquitin-protein ligase ZFP91 (Homo sapiens, UniProt Q96SW2+Q96JP5); test: Protac activity at CRBN/ZFP91 in human BxPC-3 cells assessed as induction of ZF91 degradation at upto 3 uM incubated for 16 hrs by western blot analysis; assay type: cell-based; details: dose microM <=3, time 16.0 hrs
Procedure, shortened: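 BxPC-3 cells treated for 4, 16 or 24 h across a concentration series. ZFP91 immunoblotted against GAPDH; bands quantified by densitometry, DC50 calculated from dose-response curves of the densitometry.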

[6] = target: NAD(P)H dehydrogenase [quinone] 1 (Homo sapiens) (UniProt P15559); test: Binding affinity to NQO1 in human BxPC-3 cells assessed as thermal stability by measuring shift in melting temperature at 100 uM measured after 1 hr by cellular thermal shift assay; assay type: cell-based
BXPC-3 [7] = test: Inhibition of colony formation in human BxPC-3 cells assessed as reduction in colony formation at 0.06 to 0.5 uM incubated for 7 to 10 days in presence of NQO1 inhibitor dicoumarol; details: dose 0.06-0.5 µM
[8] = target: T1, Protein cereblon/Signal transducer and activator of transcription 3; test: Protac activity at CRBN/STAT3 in human BxPC-3 cells assessed as decrease in STAT3 expression level after 12 hrs by western blot analysis; assay type: cell-based
Target sequence in this assay (P40763 whole entry): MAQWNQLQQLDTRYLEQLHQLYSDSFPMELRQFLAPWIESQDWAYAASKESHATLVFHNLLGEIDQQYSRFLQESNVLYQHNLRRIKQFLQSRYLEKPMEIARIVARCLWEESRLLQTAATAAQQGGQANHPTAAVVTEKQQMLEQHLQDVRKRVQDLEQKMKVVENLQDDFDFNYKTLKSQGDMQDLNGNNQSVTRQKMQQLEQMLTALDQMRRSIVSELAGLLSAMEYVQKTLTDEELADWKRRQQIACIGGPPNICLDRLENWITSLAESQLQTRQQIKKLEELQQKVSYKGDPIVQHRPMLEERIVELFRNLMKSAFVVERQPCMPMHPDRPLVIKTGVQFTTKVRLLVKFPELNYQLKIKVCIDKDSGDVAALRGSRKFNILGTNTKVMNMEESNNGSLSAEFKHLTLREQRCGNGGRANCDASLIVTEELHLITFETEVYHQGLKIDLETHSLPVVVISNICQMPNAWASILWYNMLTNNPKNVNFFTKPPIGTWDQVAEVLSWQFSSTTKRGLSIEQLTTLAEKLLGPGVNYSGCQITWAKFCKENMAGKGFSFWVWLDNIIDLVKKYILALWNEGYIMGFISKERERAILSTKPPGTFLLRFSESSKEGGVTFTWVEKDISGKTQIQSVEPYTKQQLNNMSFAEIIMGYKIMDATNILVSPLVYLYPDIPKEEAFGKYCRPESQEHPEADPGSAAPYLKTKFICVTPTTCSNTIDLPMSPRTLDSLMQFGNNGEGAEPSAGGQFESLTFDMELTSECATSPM
Target sequence in this assay (Q96SW2 whole entry): as the sequence (Q96SW2 whole entry partner) above

BXPC-3 [9] = test: Antiproliferative activity against ZFP91 knockdown human BxPC-3 cells assessed as reduction in cell viability incubated for 48 hrs by MTT assay; assay type: functional, cell-based; details: BXPC-3, 48 h
Procedure, shortened: (§2)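 BxPC-3 cells were transfected with ZFP91 siRNA or scrambled control siRNA using Lipofectamine RNAiMAX in Opti-MEM, 5 pmol siRNA per complex. Compound was added together with the siRNA complex.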

BXPC-3 [10] = test: Antiproliferative activity against human BxPC-3 cells harboring ZFP91siRNA assessed as reduction in cell viability incubated for 48 hrs by MTT assay; assay type: functional, cell-based; details: BXPC-3, 48 h; procedure, shortened: as §2
BXPC-3 [11] = test: Binding affinity to PDI in human BxPC-3 cells assessed as thermal stability by measuring shift in melting temperature at 100 uM measured after 1 hr by cellular thermal shift assay; assay type: cell-based

Sequence of Signal transducer and activator of transcription 3 (Homo sapiens) (P40763 whole entry): as the sequence (P40763 whole entry) above
Sequence of Protein cereblon/E3 ubiquitin-protein ligase ZFP91 (Q96JP5 2-570 partner limits assumed): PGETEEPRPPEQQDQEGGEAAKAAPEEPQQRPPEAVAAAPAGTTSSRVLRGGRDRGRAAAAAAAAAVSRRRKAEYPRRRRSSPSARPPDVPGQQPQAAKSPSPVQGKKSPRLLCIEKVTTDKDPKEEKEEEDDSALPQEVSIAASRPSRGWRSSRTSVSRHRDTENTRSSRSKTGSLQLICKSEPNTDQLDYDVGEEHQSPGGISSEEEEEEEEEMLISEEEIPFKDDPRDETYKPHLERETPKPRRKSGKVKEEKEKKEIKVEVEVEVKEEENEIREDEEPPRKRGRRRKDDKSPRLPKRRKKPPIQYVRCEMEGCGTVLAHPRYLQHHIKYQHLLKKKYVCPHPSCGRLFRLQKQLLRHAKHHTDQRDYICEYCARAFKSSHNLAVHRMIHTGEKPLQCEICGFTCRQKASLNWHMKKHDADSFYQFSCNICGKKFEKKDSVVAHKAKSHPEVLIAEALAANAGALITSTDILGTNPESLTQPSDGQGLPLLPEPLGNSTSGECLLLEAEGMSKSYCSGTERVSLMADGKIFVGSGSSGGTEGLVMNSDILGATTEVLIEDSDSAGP
Sequence of Protein cereblon/E3 ubiquitin-protein ligase ZFP91 (Q96SW2 whole entry): as the sequence (Q96SW2 whole entry partner) above
Sequence of NAD(P)H dehydrogenase [quinone] 1 (Homo sapiens) (P15559 whole entry): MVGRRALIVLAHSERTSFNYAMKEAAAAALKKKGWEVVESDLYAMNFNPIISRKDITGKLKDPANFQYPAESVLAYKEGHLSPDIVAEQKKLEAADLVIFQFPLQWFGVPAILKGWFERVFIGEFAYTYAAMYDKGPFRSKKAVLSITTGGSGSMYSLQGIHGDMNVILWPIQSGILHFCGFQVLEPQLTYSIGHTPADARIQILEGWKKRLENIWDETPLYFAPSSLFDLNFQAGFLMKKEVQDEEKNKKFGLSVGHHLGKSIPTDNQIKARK

Cc1ncsc1-c1ccc(CNC(=O)[C@@H]2C[C@@H](O)CN2C(=O)[C@@H](NC(=O)COCCNC(=O)c2cc3c(o2)C(=O)c2ccccc2C3=O)C(C)(C)C)cc1
pIC50 (HEK293): < 4.52
pIC50 (MIA PaCa-2): 4.80
pIC50 (BXPC-3 [1]): < 4.52

O=C1CCC(N2C(=O)c3cccc(NCCNC(=O)c4cc5c(o4)C(=O)c4ccccc4C5=O)c3C2=O)C(=O)N1 (centres undefined)
pIC50 (HEK293): < 4.52
pIC50 (MIA PaCa-2): 5.40
pIC50 (BXPC-3 [1]): 5.77

O=C1CCC(N2C(=O)c3cccc(NCCCCCCNC(=O)c4cc5c(o4)C(=O)c4ccccc4C5=O)c3C2=O)C(=O)N1 (centres undefined)
pIC50 (MIA PaCa-2): 5.52
pIC50 (BXPC-3 [1]): 5.38

O=C(COc1cccc2c1C(=O)N(C1CCC(=O)NC1=O)C2=O)NCCCCNC(=O)c1cc2c(o1)C(=O)c1ccccc1C2=O (centres undefined)
pIC50 (HEK293): < 4.52
pIC50 (MIA PaCa-2): 4.98
pIC50 (BXPC-3 [1]): 4.62

O=C(NCCN1CCCCC1)c1cc2c(o1)C(=O)c1ccccc1C2=O
Activity [2]: inactive
inhibition [3]: Active

O=C1CCC(N2C(=O)c3cccc(NCCC4CCN(CCNC(=O)c5cc6c(o5)C(=O)c5ccccc5C6=O)CC4)c3C2=O)C(=O)N1 (centres undefined)
pIC50 (MIA PaCa-2): 5.96
pIC50 (BXPC-3 [1]): 5.96

O=C1CCC(N2C(=O)c3cccc(NCCOCCOCCOCCOCCNC(=O)c4cc5c(o4)C(=O)c4ccccc4C5=O)c3C2=O)C(=O)N1 (centres undefined)
pIC50 (HEK293): < 5.00
pIC50 (MIA PaCa-2): 5.36
pIC50 (BXPC-3 [1]): 5.00

Cc1ncsc1-c1ccc(CNC(=O)[C@@H]2C[C@@H](O)CN2C(=O)[C@@H](NC(=O)COCCOCCNC(=O)c2cc3c(o2)C(=O)c2ccccc2C3=O)C(C)(C)C)cc1
pIC50 (HEK293): < 4.52
pIC50 (MIA PaCa-2): 4.84
pIC50 (BXPC-3 [1]): < 4.52

O=C1CCC(N2C(=O)c3cccc(C#CCCCNC(=O)c4cc5c(o4)C(=O)c4ccccc4C5=O)c3C2=O)C(=O)N1 (centres undefined)
pIC50 (HEK293): 4.73
pIC50 (MIA PaCa-2): 5.68
pIC50 (BXPC-3 [1]): 5.28

O=C1CCC(N2Cc3c(CCCCCNC(=O)c4cc5c(o4)C(=O)c4ccccc4C5=O)cccc3C2=O)C(=O)N1 (centres undefined)
pIC50 (MIA PaCa-2): 5.19
pIC50 (BXPC-3 [1]): 4.86

CC(=O)c1cc2c(o1)C(=O)c1ccccc1C2=O [NAPABUCASIN]
pIC50 (HEK293): 4.98
inhibition (BXPC-3 [4]): Active
Activity [5]: inactive
Activity [6]: Active
inhibition (BXPC-3 [7]): Active
DC50 [8]: 2.1 µM
pIC50 (MIA PaCa-2): 5.92
pIC50 (BXPC-3 [9]): 5.74
pIC50 (BXPC-3 [10]): 5.89
Activity (BXPC-3 [11]): Active
pIC50 (BXPC-3 [1]): 5.85

O=C1CCC(N2C(=O)c3cccc(NCCN4CCN(CCNC(=O)c5cc6c(o5)C(=O)c5ccccc5C6=O)CC4)c3C2=O)C(=O)N1 (centres undefined)
pIC50 (MIA PaCa-2): 4.74
pIC50 (BXPC-3 [1]): 4.59

O=C1CCC(N2C(=O)c3cccc(NCCOCCNC(=O)c4cc5c(o4)C(=O)c4ccccc4C5=O)c3C2=O)C(=O)N1 (centres undefined)
pIC50 (MIA PaCa-2): 5.59
pIC50 (BXPC-3 [1]): 5.34

O=C1CCC(N2C(=O)c3cccc(NCCOCCOCCOCCNC(=O)c4cc5c(o4)C(=O)c4ccccc4C5=O)c3C2=O)C(=O)N1 (centres undefined)
pIC50 (HEK293): 4.95
pIC50 (MIA PaCa-2): 5.68
pIC50 (BXPC-3 [1]): 5.35
